Experiments:
Format in all cases: functional
[1] = test system: Mycobacterium tuberculosis; assay: Antitubercular activity against extensively drug-resistant Mycobacterium tuberculosis after 21 days by BACTEC MGIT 960 method; conditions: 504 h
Summary of the method: (§1)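 Compounds dissolved in 100% methanol (10 mg/mL stock), sonicated, filter-sterilised, diluted in sterile water; twofold serial dilutions, working range 8 to 0.125 µg/mL. Strains grown in Middlebrook 7H9 + OADC at 37 °C; inoculum adjusted to McFarland 1, diluted tenfold to 10^5 CFU/mL into MGIT tubes. Drug-free control received a 1:100 inoculum. MIC is the lowest dilution negative when the control turns positive. Triplicate.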

[2] = test system: Mycobacterium tuberculosis; assay: Antitubercular activity against multi-drug resistant Mycobacterium tuberculosis after 21 days by BACTEC MGIT 960 method; conditions: 504 h; summary of the method: as §1
[3] = test system: Mycobacterium tuberculosis; assay: Ratio of SQ109 MIC to compound MIC for extensively drug-resistant Mycobacterium tuberculosis
[4] = test system: Mycobacterium tuberculosis; assay: Ratio of SQ109 MIC to compound MIC for multi-drug resistant Mycobacterium tuberculosis

SMILES	MIC [1]	MIC [2]	Ratio [3]	Ratio [4]
CC(C)=CCC/C(C)=C/CNCCN[C@]12O[C@H]3C4C5CC(C6C5C3C61)C42.Cl.Cl (mixture of isomers)	4 µg/mL	2 µg/mL	–	–
CC(C)=CCC/C(C)=C/CNCCNC1C2C3CC4C5CC(C42)C1C53.Cl.Cl (racemic)	2 µg/mL	1 µg/mL	2	2
CC(C)=CCC/C(C)=C/CNCCNC1C2CC3CC(C2)CC1C3.Cl.Cl (stereo not drawn)	4 µg/mL	2 µg/mL	–	–
CC(C)=CCC/C(C)=C/CNC(=O)CN1[C@H]2C3C4CC5C6C4C2C6[C@@]1(O)C53 (mixture of isomers)	8 µg/mL	4 µg/mL	–	–
CC(C)=CCC/C(C)=C/CNCCN1[C@H]2C3C4CC5C6C4C2C6[C@@]1(O)C53.Cl.Cl (mixture of isomers)	4 µg/mL	2 µg/mL	–	–
CC(C)=CCC/C(C)=C/CNCC(=O)N[C@]12O[C@H]3C4C5CC(C6C5C3C61)C42 (mixture of isomers)	8 µg/mL	4 µg/mL	–	–
CC(C)=CCC/C(C)=C/CNCCN[C@@H]1C2C3CC4C5C3CC2C5C41.Cl.Cl (mixture of isomers)	8 µg/mL	4 µg/mL	–	–
CC(C)=CCC/C(C)=C/CNCCN[C@@H]1C2C3CC4C5C3C1C5[C@@H](O)C42.Cl.Cl (mixture of isomers)	4 µg/mL	2 µg/mL	–	–
